Measured values taken from PMC9942841 (Proceedings of the National Academy of Sciences of the …, 2023).
Peptide text beside a SMILES is read from it.

Experiments:
nude mice = assay: In vivo safety assay; set-up: species or system mouse; conditions: 10 mg/kg or 20 mg/kg subcutaneously, 24 h after injection
Summary of the method: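 Twelve 6-week-old female athymic NU/NU nude mice were randomised into 3 groups of 4. Groups received 10 or 20 mg/kg test compound injected subcutaneously into the back skin. Serum was assayed for ALT, AST, urea, CREA and UA. Heart, liver, spleen, lung and kidney were examined histologically by H&E. Error bars are SD from 3 biological replicates.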

[1] = system: mixed P. aeruginosa–S. aureus biofilms; assay: Clearance of established biofilm; assay type: cell-based, Pseudomonas aeruginosa + Staphylococcus aureus; conditions: concentrations <32 μM in PBS, 24 h, 37°C; crystal violet, 595 nm
Summary of the method: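 Preformed mixed P. aeruginosa–S. aureus biofilms were treated with the test compound, with gentamicin as comparator. Residual biomass was stained with crystal violet, and the solubilised dye was read spectrophotometrically at 595 nm. Results are expressed as biofilm percentage. The assay was run in both 96-well round-bottom plates and round-bottom tubes.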

Row | SMILES | Histological examination of heart, liver, spleen, kidneys, lungs (H&E) (nude mice) | Serum levels of ALT, AST, UA, urea and CREA (nude mice) | Effect on preestablished mixed biofilm [1]
1 | NCCCC[C@H](NC(=O)[C@H](CCCCN)NC(=O)[C@H](Cc1c[nH]c2ccccc12)NC(=O)[C@H](CCCCN)NC(=O)[C@H](CCCCN)NC(=O)[C@H](Cc1c[nH]c2ccccc12)NC(=O)[C@@H](N)Cc1c[nH]c2ccccc12)C(=O)N[C@@H](Cc1c[nH]c2ccccc12)C(=O)N[C@@H](Cc1c[nH]c2ccccc12)C(N)=O [Peptide K6] (H-WWKKWKKWW-NH2) | no abnormalities | within normal range | –
2 | CNC(C)C1CCC(N)C(OC2C(N)CC(N)C(OC3OCC(C)(O)C(NC)C3O)C2O)O1 (stereo not drawn) [Gentamicin, gentamicin] | – | – | little impact
